# Source: paper PMC6178240 (Molecular Therapy. Nucleic Acids, 2018)
# Where two headings read alike, the source gives them in different places.
# Assays:
# PIK3CB protein [1] = test: PIK3CB protein level by western blot in U87MG cells; assay type: cell-based, human; conditions: 72-hr treatment, normalized with GAPDH
# [2] = test system: orthotopic U87MG-Luc glioblastoma; test: Survival monitoring assay; assay type: in vivo, nude mice; conditions: 3 nmol/20 g mixed with Gelofusine (4 mg/20 g) i.v. at 48-hr interval; for median survival time: n = 5
# In short: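 Fifteen orthotopic U87MG-Luc nude mice were randomised into 3 groups (2 male, 3 female each). Each received saline, scrambled conjugate or test conjugate (3 nmol/20 g) i.v. every 48 hr, all mixed with Gelofusine (4 mg/20 g). Body weight was recorded daily and IVIS luminescence on days 0, 7 and 28. Mice were sacrificed at 40% loss of primary body weight.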
# [3] = test system: orthotopic U87MG-Luc glioblastoma; test: In vivo anti-tumor effects; set-up: species or system nude mice; conditions: 12 times over a 24-hr interval, after 12 days; for tumor growth (luminescence intensity) versus saline: 1 nmol/20 g i.v., n = 5 per group
# In short: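 U87MG-Luc cells (3 × 10⁵ in 3 μL ice-cold PBS) were implanted stereotaxically into BALB/c nude mice (2 mm right of bregma, 3 mm deep). Dosing began once IVIS detected tumours. Twenty mice were randomised into 4 groups (2 male, 3 female each). Groups were saline, scrambled 1 nmol/20 g, or test 0.5 or 1 nmol/20 g, i.v. 12 times at 24-hr intervals. IVIS luminescence was read on days 0, 7 and 12, then excised brains were imaged.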
# U87MG cells [4] = test: Confocal fluorescence microscopy of intracellular distribution; assay type: cell-based, human; conditions: for intracellular distribution (Cy5, confocal): Opti-MEM
# In short: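 U87MG cells were exposed to Cy5-labelled molecules at 600 nM in Opti-MEM for 12 hr at 37°C, with or without prior blocking using excess biRGD peptide. Cells were PBS-washed, fixed in 4% paraformaldehyde for 15 min at room temperature, stained with anti-TGN46 and an Alexa Fluor 488 secondary, then imaged by confocal microscopy.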
# [5] = test system: orthotopic U87MG-Luc glioblastoma; test: In vivo distribution assay; set-up: species or system nude mice
# In short: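 Orthotopic U87MG-Luc nude mice received a single i.v. dose (1 nmol/20 g) of Cy5-labelled conjugate, conjugate plus Gelofusine (4 mg/20 g), unconjugated Cy5-siRNA, or monovalent comparator. Whole-body IVIS Cy5 imaging (ex 640 nm, em 680 nm) was done at 12, 24, 36 and 48 hr. At 24 hr some mice were sacrificed and their tumours and major organs imaged ex vivo.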
# U87MG cells [6] = test: Cellular uptake by flow cytometry; assay type: cell-based, human
# In short: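 U87MG cells were exposed to Cy5-labelled conjugate at 100, 200, 400 or 600 nM, or Cy5-labelled comparators at 600 nM, in Opti-MEM for 12 hr at 37°C. Cells were trypsinised, washed twice in PBS, resuspended, and Cy5 was read by flow cytometry. Receptor blocking used pre-treatment with excess unconjugated biRGD peptide.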
# HeLa cells = test: Cellular uptake by flow cytometry; assay type: cell-based; conditions: HeLa (αvβ3-negative), 600 nM, Opti-MEM, 12 h, 37°C, Cy5 flow cytometry
# [7] = test system: orthotopic U87MG-Luc glioblastoma; test: Immunofluorescence analysis of frozen brain sections; assay type: in vivo, nude mice; conditions: 1 nmol/20 g i.v., confocal
# In short: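 Orthotopic U87MG-Luc nude mice received a single i.v. dose of Cy5-labelled siRNA (1 nmol/20 g). Brains taken from the imaging study were frozen at –80°C and sectioned. Sections were stained for CD31 (vessels) and with DAPI, then imaged by confocal microscopy (Cy5 ex 640 nm, em 680 nm). Normal brain served as comparison.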
# Serum stability assay = assay type: in vitro ADME; conditions: 5 μL 20 μM mixed with 5 μL mouse serum, 37°C, 1.2% agarose gel
# kidneys = test: Histopathological evaluation of kidneys; assay type: in vivo, nude mice; conditions: 1 nmol/20 g i.v., 12 times over a 24-hr interval, H&E
# In short: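 Kidneys from orthotopic U87MG-Luc nude mice dosed i.v. 12 times at 24-hr intervals were used. Tissues were fixed at once in 4% paraformaldehyde, paraffin-embedded, cut into 5-μm sections and stained with H&E for histology.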
# U87MG cells [8] = test: Transwell migration assay; assay type: cell-based, human; conditions: 100-600 nM, 48-hr treatment, Matrigel-coated 8-μm inserts, migration 24 hr
# In short: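 U87MG cells were exposed to test conjugate (100–600 nM) or scrambled conjugate (600 nM) in serum-free Opti-MEM for 24 hr, then held 48 hr with 10% serum. Cells (5 × 10⁴ in serum-free DMEM) were placed on Matrigel-coated (2 mg/mL) 8-μm inserts, with 10% FBS DMEM below, and allowed to migrate 24 hr. Crystal-violet-stained cells were counted in five random fields.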
# PIK3CB protein [9] = assay type: in vivo, human
# PIK3CB mRNA [10] = test: PIK3CB mRNA level by qRT-PCR in U87MG cells; assay type: cell-based, human; conditions: no transfection agent, 48 hr, normalized with GAPDH
# [11] = Immunogenicity evaluation, serum cytokines by ELISA; assay type: in vivo, BALB/c mice; conditions: 5nmol/20 g single injection, serum at 6hr
# In short: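 Immunocompetent BALB/c mice (4–6 weeks, ~20 g) got a single injection of saline or test conjugate (5 nmol/20 g), alone or mixed with Gelofusine (4 mg/20 g). Serum was collected at 6 hr, and IL-6, IFN-β and TNF-α were measured by ELISA kit.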
# [12] = test system: orthotopic U87MG-Luc glioblastoma; test: ki67 staining and TUNEL assay of tumor sections; assay type: in vivo, nude mice
# In short: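 Tumours from the anti-tumour study were used (saline, scrambled 1 nmol/20 g, or test 0.5 or 1 nmol/20 g, i.v. 12 times at 24-hr intervals). They were fixed in 4% paraformaldehyde, paraffin-embedded and cut into 5-μm sections. Sections were stained by Ki67 immunohistochemistry and TUNEL kit. Results were expressed as Ki67-positive/total cells and apoptotic index (TUNEL-positive/total cells).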
# [13] = Hepatotoxicity, serum ALT; set-up: species or system nude mice; conditions: serum from in vivo anti-tumor assay
# In short: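 Serum came from orthotopic U87MG-Luc nude mice in the anti-tumour study. Dosing was saline, scrambled conjugate 1 nmol/20 g, or test conjugate 0.5 or 1 nmol/20 g, given i.v. 12 times at 24-hr intervals. Serum was collected after sacrifice on day 12. ALT was measured on an automated chemistry analyser following the manufacturer's instructions.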
# PIK3CB mRNA [14] = test: In vivo silencing, PIK3CB mRNA in tumor by qRT-PCR; set-up: species or system human; conditions: versus saline and biRGD-siNC
# U87MG cells [15] = test: Cell apoptosis analysis, Annexin V-FITC/PI flow cytometry; assay type: cell-based, human; conditions: 72 hr post-treatment
# In short: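 U87MG cells attached 24 hr, then exposed to the test conjugate (100, 200, 400 or 600 nM) or scrambled conjugate (600 nM) in serum-free Opti-MEM for 24 hr; untreated control. 10% serum was then added and cells held 72 hr. Apoptosis was measured by Annexin V-FITC/PI staining per kit and read on a flow cytometer as apoptosis rate.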
# [16] = 0.5 nmol/20 g i.v. x12, versus saline and biRGD-siNC
# [17] = 1 nmol/20 g i.v. x12, versus saline and biRGD-siNC
substance,measurement,setting,value
"[cyclo(Arg-Gly-Asp-D-Phe-Lys)-Ahx]2-Glu-PEG-MAL (bicyclic or more) [biRGD-siNC, reference compound]","PIK3CB protein level, remaining amount",PIK3CB protein [1]; 600 nM,almost no effect
same,course of body weight,[2],rapid decrease in body weight
same,median survival time,[2],23 days
same,tumor growth (luminescence intensity) versus saline,[3],no significant difference
"cyclo(Arg-Gly-Asp-D-Phe-Lys) (head to tail) [cRGD-siNC-Cy5, reference compound]","intracellular distribution (Cy5, confocal)","U87MG cells [4]; U87MG, 600 nM",substantial uptake and wide distribution in the cell
[cyclo(Arg-Gly-Asp-D-Phe-Lys)-Ahx]2-Glu-PEG-MAL (bicyclic or more) [biRGD-siNC-Cy5],time of peak Cy5 fluorescence intensity of orthotopic GBM,"[5]; 1 nmol/20 g i.v. single dose, IVIS",24 h
same,Cy5 fluorescence within the tumor and kidneys,"[5]; 1 nmol/20 g i.v. single dose, IVIS at 12, 24, and 36 hr",high red Cy5 fluorescent expressions
same,"presence in other main organs (heart, spleen, and lung), ex vivo","[5]; 1 nmol/20 g i.v., organs excised at 24 hr",not found
same,ex vivo targeting of GBM-bearing brain tissue,"[5]; 1 nmol/20 g i.v., organs excised at 24 hr, ex vivo Cy5 imaging",specifically target the GBM-bearing brain tissue
same,intracellular distribution after pre-treating with excess biRGD peptide,U87MG cells [4]; U87MG blocked with biRGD (1 μM),inhibited
same,"intracellular distribution (Cy5, confocal)","U87MG cells [4]; U87MG, 600 nM",substantial uptake and wide distribution in the cell
same,subcellular localization versus trans-Golgi marker TGN46,"U87MG cells [4]; U87MG, 600 nM, anti-TGN46/Alexa Fluor 488",substantial overlap with TGN46 protein
same,uptake after blocking integrin αvβ3 receptors,"U87MG cells [6]; U87MG pre-treated with 1 μM unconjugated biRGD peptide, 37°C, 1 hr",inhibited
same,uptake relative to cRGD-siNC-Cy5,"U87MG cells [6]; U87MG, 600 nM, 12 hr, Cy5 flow cytometry",approximately twice
same,cellular uptake,"U87MG cells [6]; U87MG, 100 to 600 nM, Opti-MEM, 12 hr, 37°C, Cy5 flow cytometry",enhanced cellular uptake that increased progressively
same,saturation of uptake,"U87MG cells [6]; U87MG, tested range 100 to 600 nM",No evidence of saturation of uptake
same,cellular uptake,HeLa cells,no uptake
same,Cy5 signal in sections of GBM-bearing brain tissues,[7]; CD31 staining,significantly higher
same,Cy5 signal in sections of normal brain tissues,[7],little
"siPIK3CB: sense 5′-AC(mC)(mU)G(mU)GGAUACUCAU(mU)A(mA)dTdT-3′, antisense 5′-U(mU)AA(mU)GAGUAUCCA(mC)AG(mG)(mU)dTdT-3′",incubation time in mouse serum after which degraded,Serum stability assay; 0-96 hr,48 h
[cyclo(Arg-Gly-Asp-D-Phe-Lys)-Ahx]2-Glu-PEG-MAL (bicyclic or more) [biRGD-siPIK3CB],pathological sections of kidneys versus saline,kidneys,mild pathological changes in kidneys
same,U87MG cell invasion (transwell migration),U87MG cells [8],significantly inhibit
same,PIK3CB protein level in tumor (immunohistochemistry),PIK3CB protein [9]; 0.5 nmol/20 g i.v. x12,remarkably low
same,PIK3CB protein level in tumor (immunohistochemistry),PIK3CB protein [9]; 1 nmol/20 g i.v. x12,remarkably low
same,PIK3CB protein level in tumor (western blot),PIK3CB protein [9]; 1 nmol/20 g i.v. x12,significantly decreased
same,"PIK3CB mRNA level, remaining amount",PIK3CB mRNA [10]; 400 nM,about 60%
same,"PIK3CB mRNA level, remaining amount",PIK3CB mRNA [10]; 600 nM,~50%
same,IFN-β level of the serum versus saline,[11],no significant difference
same,IL-6 level of the serum versus saline,[11],no significant difference
same,TNF-α level of the serum versus saline,[11],no significant difference
same,apoptotic tumor cells (TUNEL),[12]; [16],obviously higher number
same,proliferative cells in tumors (ki67),[12]; [16],obviously decreased
same,apoptotic tumor cells (TUNEL),[12]; [17],obviously higher number
same,proliferative cells in tumors (ki67),[12]; [17],obviously decreased
same,"number of apoptotic tumor cells, 1 nmol/20 g group relative to 0.5 nmol/20 g group",[12]; TUNEL,about twice
same,"PIK3CB protein level, remaining amount",PIK3CB protein [1]; 400 nM,about 70%
same,"PIK3CB protein level, remaining amount",PIK3CB protein [1]; 600 nM,about 60%
same,ALT level in the serum versus saline,[13]; mixed with Gelofusine,no statistically meaningful difference
same,ALT level in the serum versus saline,[13]; Aeroset Chemistry Analyzer,no statistically meaningful difference
same,PIK3CB mRNA expression in tumor,"PIK3CB mRNA [14]; 0.5 nmol/20 g i.v. x12, qRT-PCR",obviously low expression
same,PIK3CB mRNA expression in tumor,"PIK3CB mRNA [14]; 1 nmol/20 g i.v. x12, qRT-PCR",obviously low expression
same,apoptosis rate,U87MG cells [15]; 400 nM,15.14%
same,apoptosis rate,U87MG cells [15]; 600 nM,20.76%
same,course of body weight,[2],steady
same,median survival time,[2],26 days
same,tumor growth (luminescence intensity) versus saline and biRGD-siNC,[3]; 0.5 nmol/20 g i.v.,no significance
same,tumor growth (luminescence intensity) versus saline,[3],significant tumor growth inhibition
same,degradation in mouse serum at 96 hr,Serum stability assay; 96 hr,low degradation
